# In the library only some 1.8% were active in any assay of this set; here they are far more common.
# M5 PAM: human M5 muscarinic receptor positive allosteric modulators, primary screen, CHO-K1 cells, Fluo-8 calcium fluorescence. Muscarinic acetylcholine receptor M5 (Homo sapiens), P08912. CHO-K1 hM5, ACh EC20 PAM; 0% = ACh EC20, 100% = ACh EC100. activation, % at 3 µM. actives 0.3% (n = 360,000). AID 624038, 2012;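 active means activation above the run cutoff, the mean activation of all test compounds plus 3 SD, cut at about 18% in these data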
#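 Probe or stimulus: acetylcholine, EC20 level; Assay system: human M5 receptor in CHO-K1 cells; Schedule: compound preincubation 140 s before EC20 acetylcholine addition; Technique: intracellular calcium via Fluo-8 fluorescence; Dosing: single-point, 3 µM nominal; Read-out basis: percent activation from peak-over-basal fluorescence ratio, scaled EC20-to-EC100 acetylcholine; Repeats: one well per compound, no replicates.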
# M4 ag: human M4 muscarinic receptor agonists, primary screen, CHO-K1 cells, Fluo-8 calcium fluorescence. Muscarinic acetylcholine receptor M4 (Homo sapiens), P08173. CHO-K1 hM4/Gqi5; vehicle 0%, full acetylcholine response 100%. activation, % at 3 µM. actives 0.14% (n = 360,000);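 active means activation above the run mean over all test wells plus 3 SD, cut at about 32% in these data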;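 further: peak over basal fluorescence ratio per well then scaled between controls; 0% = DMSO wells and 100% = acetylcholine at EC100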
# Target sequence (P08173 whole entry, looked up): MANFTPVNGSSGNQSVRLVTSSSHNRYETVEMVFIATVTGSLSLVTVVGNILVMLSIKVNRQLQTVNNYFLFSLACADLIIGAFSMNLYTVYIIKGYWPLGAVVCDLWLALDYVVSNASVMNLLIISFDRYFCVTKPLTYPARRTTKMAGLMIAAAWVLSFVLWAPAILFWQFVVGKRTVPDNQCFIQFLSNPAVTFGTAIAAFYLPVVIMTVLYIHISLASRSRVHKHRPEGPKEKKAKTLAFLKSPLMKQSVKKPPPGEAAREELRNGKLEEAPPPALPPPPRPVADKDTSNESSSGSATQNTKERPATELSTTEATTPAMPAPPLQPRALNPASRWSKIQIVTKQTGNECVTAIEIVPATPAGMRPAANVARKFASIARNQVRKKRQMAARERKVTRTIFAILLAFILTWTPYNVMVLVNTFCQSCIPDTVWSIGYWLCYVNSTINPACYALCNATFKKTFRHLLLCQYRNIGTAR
# CHRM4 antagonist: human M4 muscarinic receptor antagonists, primary screen, CHO cells, Fluo-8 calcium fluorescence; AID 624125, 2012; inhibition, % at 3 µM; Muscarinic acetylcholine receptor M4 (Homo sapiens), P08173; CHO-hM4 cells, ACh EC80; actives 0.73% (n = 360,000);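 active means inhibition above its plate's cutoff, the mean inhibition of sample wells plus 3 SD, cut at about 27% in these data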;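 further: 0% = acetylcholine EC80 with DMSO and 100% = DMSO without agonist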
# M5 ag: human M5 muscarinic receptor agonists, primary screen, CHO-K1 cells, Fluo-8 calcium fluorescence. Muscarinic acetylcholine receptor M5 (Homo sapiens), P08912. CHO-K1 hM5 cells; 0% DMSO wells, 100% maximal acetylcholine response. activation, % at 3 µM. actives 0.19% (n = 360,000);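 active means activation above the run's mean over test compounds plus 3 SD, cut at about 23% in these data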;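 further: signal is peak over basal fluorescence ratio across the kinetic read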
# CHRM5 antagonist: human M5 muscarinic receptor antagonists, primary screen, CHO cells, Fluo-8 calcium fluorescence; CHO-hM5 cells, ACh EC80; inhibition, % at 3 µM; Muscarinic acetylcholine receptor M5 (Homo sapiens), P08912; actives 0.59% (n = 360,000); AID 624040, 2012;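 active means inhibition above a per-plate cutoff, the mean of that plate's test compounds plus 3 SD, cut at about 27% in these data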;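 further: 0% = acetylcholine EC80 with DMSO and 100% = DMSO without agonist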
# M4 PAM: human M4 muscarinic receptor positive allosteric modulators, primary screen, CHO-K1 cells, Fluo-8 calcium fluorescence. actives 0.4% (n = 360,000). activation, % at 3 µM. CHO-K1 hM4/Gqi5, ACh EC20; 0% = ACh EC20, 100% = maximal ACh. Muscarinic acetylcholine receptor M4 (Homo sapiens), P08173. AID 624126, 2012;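 active means activation above its plate's cutoff, the mean activation of sample wells plus 3 SD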
# * = called active by the depositor; ! = not active in a repeat.
SMILES,M5 PAM,M4 ag,CHRM4 antagonist,M5 ag,CHRM5 antagonist,M4 PAM
CCNC(=S)NNC(=O)c1csc2c1CCCC2,4.5,1.8,-6.2,0.6,-2.0,20.1*
COc1ccc(CNC(C)C23CC4CC(CC(C4)C2)C3)c(OC)c1OC (stereo not given),9.0,5.6,4.0,-4.7,2.2,-4.3
O=C(COc1ccc(F)cc1F)NNC(=O)Nc1cccc([N+](=O)[O-])c1,3.6,1.8,1.3,-3.9,-3.0,0.1
CN(C(=O)c1ccc(NC(=O)Cc2cccc(NC(=O)C3CCCN(C(=O)C4CCC4)C3)c2)cc1)C1CCCC1 (stereo not given),9.3,0.3,-1.3,-3.6,6.4,8.4
O=[N+]([O-])c1ccc2c(c1)Cc1cc(F)ccc1-2,0.0,1.0,3.1,-1.5,-4.5,4.3
O=C(OCCN1C(=O)c2ccccc2C1=O)c1ccccc1,-1.8,2.2,7.4,-1.7,2.7,-1.1
O=C(COC(=O)c1ccc(O)cc1)Nc1ccccc1-c1ccccc1,-19.0,13.3,20.6,2.2,35.2*,-12.8
NS(=O)(=O)c1ccc(NC(=O)CN2CCc3ccccc3C2)cc1,4.3,1.1,10.0,-3.7,7.1,-4.9
Cc1ccc(Nc2nc(-c3sc(N)nc3C)cs2)cc1,20.0*,-0.6,2.7,6.6,-14.7,-8.3
COc1ccc(OC)c(NC(=O)COC(=O)CC2CCCCC2)c1,-2.1,0.3,-6.7,-3.4,6.8,4.5
CN(C)S(=O)(=O)c1ccc2c(c1)c(=O)c(C(=O)N1CCN(c3ccccn3)CC1)cn2C,-6.1,0.2,-8.0,1.0,3.8,5.7
CCN(CC)CCC(=O)N1c2ccccc2Sc2ccc(Cl)cc21,-18.5,0.9,97.9*,-1.3,98.7*,-17.9
Cc1c(C(=O)OC(C)CCN(C)C)oc2ccccc12 (stereo not given),-13.2,0.8,30.5*,-5.4,7.3,-20.8
CC(NCc1ccc2c(c1)OCO2)C(=O)N1CCc2ccccc21 (stereo not given),18.1,4.5,-17.7,0.3,-5.3,22.9*
O=C(CN1CCCCC1)Nc1ccccc1-c1ccccc1,-25.0,-1.1,68.2*,-7.9,45.4*,-16.0
COc1ccc(NC(=O)C(C)N2C(=O)c3ccccc3C2=O)c(OC)c1 (stereo not given),18.1*,0.1,-3.1,3.3,-18.3,-3.1
O=C(c1[nH]c(C(F)(F)F)nc1-c1ccccc1)N1CCN(c2ccccc2)CC1,2.7,0.6,-11.5,1.4,5.1,1.8
O=C(CC(NC(=O)OCc1ccccc1)C(=O)O)OCc1ccccc1 (stereo not given),1.7,0.9,3.8,-2.1,6.4,-0.6
COc1ccc(/C=C2\COc3ccccc3C2=O)cc1OC,-4.2,5.2,5.4,-1.0,5.8,-5.0
CC(=O)c1cn(CCOc2cc(C)ccc2C)c2ccccc12,-22.9,12.2,17.4,0.5,32.7*,-16.9
Cc1cc(C)c(OCC(=O)Nc2ccc(NC(=O)c3ccco3)cc2)c([N+](=O)[O-])c1,25.7*,4.4,-1.8,-0.3,-1.8,-1.1
CC1(C)CC(=O)C=C(c2n[nH]nc2C2CC2)C1,-0.8,1.8,-13.8,-0.5,-6.2,5.1
COc1ccc(N(CC(=O)Nc2ccccc2OC)S(=O)(=O)c2ccc(NC(C)=O)cc2)cc1,-10.8,11.6,3.1,-6.3,31.8*,-8.7
C1N2CN3CN1CN(C2)C3,-6.5,0.5,5.7,-0.2,7.0,-6.9

# From PubChem
